Experiment [1] is described as follows: Selectivity ratio of alpha-2A adrenergic receptor to guinea pig sigma1 receptor.
Experiment [2] in a line: Selectivity ratio of 5-HT transporter to guinea pig sigma1 receptor.
Experiment [3] is described as follows: Selectivity ratio of 5-HT1A receptor to guinea pig sigma1 receptor.
The test system of experiment [4] is Mus musculus. The experiment in a line: Antiallodynic activity against capsaicin-induced nocifensive behavior in mouse assessed as paw withdrawal latency to von Frey filament-induced pain at 0.5 mg/kg administered 30 mins before and measured 15 mins after capsaicin challenge. The class given is functional, organism-based. Also on record: dose 0.5 mg/kg.
Experiment [5] concerns Mus musculus. In words: Antiallodynic activity against capsaicin-induced nocifensive behavior in mouse assessed as paw withdrawal latency to von Frey filament-induced pain at 32 mg/kg administered 30 mins before and measured 15 mins after capsaicin challenge. The class given is functional. In short, it runs like this: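 Mechanical allodynia model in mice: capsaicin injected subplantarly into the midplantar surface of the right hind paw, and test compound given 30 min beforehand. Withdrawal latency to a 1 g von Frey filament was read 15 min after capsaicin. 32 mg/kg was the highest dose tested.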

The nature of experiment [6]: Displacement of [3H]ditolylguanidine from rat liver sigma 2 receptor by scintillation counting. In short, it runs like this:
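σ2 sites from rat liver homogenate, labelled with nonselective [3H]-ditolylguanidine. 500 nM unlabelled (+)-pentazocine masks σ1 sites. Competition with six test concentrations, usually in triplicate. Bound radioactivity counted by scintillation. IC50 by nonlinear regression and Ki by Cheng–Prusoff; mean ± SEM from three independent experiments for high-affinity ligands.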
For orientation: Displacement assays read how much labelled ligand stays bound in the presence of the test substance.

For experiment [7], the species on record is Sus scrofa. In words: Displacement of (+)-[3H]MK-801 from pig NMDA receptor PCP binding site at 1 uM. The method in brief: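 PCP site of the NMDA receptor: competition against [3H]-(+)-MK-801 in fresh pig brain cortex membranes. Test compounds at 1 μM.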
In experiment [8] the target is T1, Alpha-1A adrenergic receptor (Homo sapiens, UniProt P35348).
T1 sequence (P35348 whole entry): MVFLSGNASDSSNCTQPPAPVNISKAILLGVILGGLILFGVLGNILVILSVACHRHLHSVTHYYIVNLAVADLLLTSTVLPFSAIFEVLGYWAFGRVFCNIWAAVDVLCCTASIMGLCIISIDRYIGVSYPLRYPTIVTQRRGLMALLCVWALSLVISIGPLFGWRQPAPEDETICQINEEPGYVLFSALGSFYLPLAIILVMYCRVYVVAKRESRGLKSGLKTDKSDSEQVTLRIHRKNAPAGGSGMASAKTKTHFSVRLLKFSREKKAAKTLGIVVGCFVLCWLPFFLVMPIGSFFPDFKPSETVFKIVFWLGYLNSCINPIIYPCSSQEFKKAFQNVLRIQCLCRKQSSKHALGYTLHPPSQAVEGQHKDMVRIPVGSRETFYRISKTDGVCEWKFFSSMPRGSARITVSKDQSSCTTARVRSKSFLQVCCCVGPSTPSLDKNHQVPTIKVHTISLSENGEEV
The experiment in a line: Binding affinity to alpha-1A adrenergic receptor.

The target in experiment [9] is T2, Alpha-2A adrenergic receptor (Homo sapiens, UniProt P08913).
T2 sequence (P08913 whole entry): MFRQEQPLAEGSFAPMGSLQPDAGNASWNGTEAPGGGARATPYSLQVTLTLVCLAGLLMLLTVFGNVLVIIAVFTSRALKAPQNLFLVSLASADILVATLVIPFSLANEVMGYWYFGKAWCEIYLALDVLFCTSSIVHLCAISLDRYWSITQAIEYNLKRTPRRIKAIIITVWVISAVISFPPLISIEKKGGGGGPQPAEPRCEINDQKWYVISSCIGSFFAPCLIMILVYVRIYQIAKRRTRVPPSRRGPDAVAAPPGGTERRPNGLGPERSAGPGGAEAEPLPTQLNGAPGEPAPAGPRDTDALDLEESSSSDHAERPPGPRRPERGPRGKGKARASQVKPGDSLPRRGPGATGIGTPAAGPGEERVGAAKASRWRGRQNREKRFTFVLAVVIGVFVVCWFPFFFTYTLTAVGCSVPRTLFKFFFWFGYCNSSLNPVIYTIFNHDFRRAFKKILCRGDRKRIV
In words: Binding affinity to alpha-2A adrenergic receptor.

Experiment [10] addresses Sodium-dependent serotonin transporter (Homo sapiens, UniProt P31645). The experiment in a line: Binding affinity to 5-HT transporter.
Experiment [11] deals with T3, 5-hydroxytryptamine receptor 1A (Homo sapiens, UniProt P08908).
T3 sequence (P08908 whole entry): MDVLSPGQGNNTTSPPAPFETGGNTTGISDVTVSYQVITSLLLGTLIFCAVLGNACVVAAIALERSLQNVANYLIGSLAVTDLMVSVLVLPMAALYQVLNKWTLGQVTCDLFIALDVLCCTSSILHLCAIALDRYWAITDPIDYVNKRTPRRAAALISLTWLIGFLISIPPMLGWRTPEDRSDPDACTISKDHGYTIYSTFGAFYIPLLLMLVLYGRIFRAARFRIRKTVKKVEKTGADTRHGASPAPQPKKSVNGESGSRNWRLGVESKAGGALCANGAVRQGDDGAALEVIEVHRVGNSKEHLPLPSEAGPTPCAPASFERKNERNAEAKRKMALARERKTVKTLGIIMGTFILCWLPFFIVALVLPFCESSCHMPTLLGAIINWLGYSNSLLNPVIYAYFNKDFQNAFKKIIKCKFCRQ
In words: Binding affinity to 5-HT1A receptor.

A short description of experiment [12]: Selectivity ratio of alpha-1A adrenergic receptor to guinea pig sigma1 receptor.
Experiment [13] has as its target Sigma non-opioid intracellular receptor 1 (Cavia porcellus, UniProt Q60492). The experiment in a line: Displacement of (+)-[3H]pentazocine from guinea pig brain sigma 1 receptor after 180 mins by scintillation counting.

This is an account of results in ChEMBL document CHEMBL1828572, “Combination of two pharmacophoric systems: synthesis and pharmacological evaluation of spirocyclic pyranopyrazoles with high σ₁ receptor affinity” (J Med Chem, 2011).

The source made the active and inactive calls. The rule behind the calls is not given here.

By Ki is commonly meant a dissociation constant, usually derived from enzyme kinetics or from competition with a known ligand. Lower therefore signals tighter binding. By IC50 is commonly meant the concentration that gives 50% inhibition. High values mean weaker potency in that assay, low ones greater potency in that assay.

Sodium-dependent serotonin transporter, sequence (P31645 whole entry): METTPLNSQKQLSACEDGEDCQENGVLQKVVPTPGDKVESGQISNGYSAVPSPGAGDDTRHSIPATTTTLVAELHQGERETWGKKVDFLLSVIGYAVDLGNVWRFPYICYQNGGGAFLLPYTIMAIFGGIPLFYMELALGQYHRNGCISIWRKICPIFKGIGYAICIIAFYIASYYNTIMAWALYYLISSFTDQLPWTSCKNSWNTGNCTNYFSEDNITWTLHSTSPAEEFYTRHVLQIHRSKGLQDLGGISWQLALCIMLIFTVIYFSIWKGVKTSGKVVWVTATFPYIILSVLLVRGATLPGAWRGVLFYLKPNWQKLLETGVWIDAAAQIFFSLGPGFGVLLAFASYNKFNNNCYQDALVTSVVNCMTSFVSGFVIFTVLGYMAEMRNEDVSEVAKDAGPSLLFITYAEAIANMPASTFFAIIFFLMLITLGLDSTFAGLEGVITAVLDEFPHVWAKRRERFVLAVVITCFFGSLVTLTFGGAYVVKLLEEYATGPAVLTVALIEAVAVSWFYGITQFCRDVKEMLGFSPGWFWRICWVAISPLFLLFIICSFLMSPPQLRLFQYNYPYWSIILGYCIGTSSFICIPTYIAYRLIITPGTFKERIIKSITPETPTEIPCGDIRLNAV
Sigma non-opioid intracellular receptor 1, sequence (Q60492 whole entry): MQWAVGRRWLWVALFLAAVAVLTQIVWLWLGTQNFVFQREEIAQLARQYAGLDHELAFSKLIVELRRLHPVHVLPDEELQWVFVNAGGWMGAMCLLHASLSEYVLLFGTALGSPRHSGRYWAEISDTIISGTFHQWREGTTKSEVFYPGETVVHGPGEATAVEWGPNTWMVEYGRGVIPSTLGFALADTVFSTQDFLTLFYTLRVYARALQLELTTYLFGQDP

Turning to `COC1Cc2c(cnn2-c2ccccc2)C2(CCN(CC3CCCCC3)CC2)O1` (configuration not stated), the Ratio in [1], in experiment [2], in experiment [3] and in [12] was 1000 each time. Further, the result in experiment [4] and in experiment [7] was inactive. Besides, in experiment [5], the Activity stood at 70%. The molecule further showed a Ki in experiment [6] of 109 nM. For the same molecule, the IC50 in experiment [8], in [9], in [10] and in [11] was above 1000 nM throughout.
On to `C=C(C)CCN1CCC2(CC1)OC(OC)Cc1c2cnn1-c1ccccc1` (configuration not stated), for which the outcome in [4] and in experiment [7] was inactive. In addition, in experiment [5], the Activity is given as 25%. The results for the Ki in experiment [13] and in experiment [6] were 1.6 nM and above 1000 nM, respectively.
